Test results reported in ChEMBL document CHEMBL1125826, “Synthesis and biological activity of 5-amino- and 5-hydroxyquinolones, and the overwhelming influence of the remote N1-substituent in determining the structure-activity relationship” (1991).
Values after ≈ are worked out from the molar mass of the structure shown.

What was measured:
Assay type in all cases: functional
[1] = target: DNA gyrase (Escherichia coli) (UniProt P0AES6+P0AES4); assay: Minimum inhibitory concentration against Escherichia coli DNA-gyrase in supercoiling assay
Enterobacter cloacae = assay: Antibacterial activity was determined against gram negative organism, Enterobacter cloacae MA2646; conditions: Enterobacter cloacae; read-out: MIC
Escherichia coli = assay: Antibacterial activity was determined against gram negative organism, Escherichia coli vogel; conditions: Escherichia coli; read-out: MIC
In short: (§1)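 MIC (µg/mL) by standard microtitration against a panel of 10 Gram-positive and Gram-negative organisms; values averaged from multiple experiments.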

Bacteria [2] = assay: MIC ratio measured as the mean MICs of gram-negative bacteria
In short: (§2)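 Geometric mean of the microtitration MICs (µg/mL) over the Gram-negative organisms, and separately over the Gram-positive organisms, of the 10-strain panel; individual MICs averaged from multiple experiments.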

Bacteria [3] = assay: MIC ratio measured as the mean MICs of gram-positive bacteria; in short: as §2
Klebsiella pneumoniae = assay: Antibacterial activity was determined against gram negative organism, Klebsiella pneumoniae MGH-2; conditions: Klebsiella pneumoniae; read-out: MIC; in short: as §1
Pseudomonas aeruginosa = assay: Antibacterial activity was determined against gram negative organism, Pseudomonas aeruginosa UI-18; conditions: Pseudomonas aeruginosa; read-out: MIC; in short: as §1
Bacteria [4] = assay: Antibacterial activity was determined against gram negative organism, Providencia rettgeri. M1771; conditions: Bacteria; read-out: MIC; in short: as §1
Staphylococcus aureus [5] = assay: Antibacterial activity was determined against gram positive organism, Staphylococcus aureus H228; conditions: Staphylococcus aureus; read-out: MIC; in short: as §1
Streptococcus pneumoniae = assay: Antibacterial activity was determined against gram positive organism, Streptococcus pneumoniae SV-1; conditions: Streptococcus pneumoniae; read-out: MIC; in short: as §1
Enterococcus faecalis = assay: Antibacterial activity was determined against gram positive organism, Streptococcus faecalis MGH-2; conditions: Enterococcus faecalis; read-out: MIC; in short: as §1
Staphylococcus aureus [6] = assay: Antibacterial activity was determined against gram positive organism, Staphylococcus aureus UC76; in short: as §1
Streptococcus pyogenes = assay: Antibacterial activity was determined against gram positive organism, Streptococcus pyogenes C203; conditions: Streptococcus pyogenes; read-out: MIC; in short: as §1
[7] = Staphylococcus aureus, read-out: MIC

CCn1cc(C(=O)O)c(=O)c2cc(F)c(N3CCNCC3)c(Cl)c21
MIC [1]: 2.5 µg/mL (≈ 7.07 µM) | MIC (Enterobacter cloacae): 0.1 µg/mL (≈ 0.283 µM) | MIC (Escherichia coli): 0.1 µg/mL (≈ 0.283 µM) | Geometric mean MIC over Gram-negative bacteria (µg/mL) (Bacteria [2]): 0.3 | Geometric mean MIC over Gram-positive bacteria (µg/mL) (Bacteria [3]): 1.19 | MIC (Klebsiella pneumoniae): 0.2 µg/mL (≈ 0.565 µM) | MIC (Pseudomonas aeruginosa): 3.1 µg/mL (≈ 8.76 µM) | MIC (Bacteria [4]): 0.4 µg/mL (≈ 1.13 µM) | MIC (Staphylococcus aureus [5]): 0.4 µg/mL (≈ 1.13 µM) | MIC (Streptococcus pneumoniae): 3.1 µg/mL (≈ 8.76 µM) | MIC (Enterococcus faecalis): 3.1 µg/mL (≈ 8.76 µM) | MIC (Staphylococcus aureus [6]): 0.2 µg/mL (≈ 0.565 µM) | MIC (Streptococcus pyogenes): 3.1 µg/mL (≈ 8.76 µM)

CCn1cc(C(=O)O)c(=O)c2cc(F)c(N3CCNCC3)c(F)c21
MIC [1]: 2.5 µg/mL (≈ 7.41 µM) | MIC (Enterobacter cloacae): 0.1 µg/mL (≈ 0.296 µM) | MIC (Escherichia coli): 0.1 µg/mL (≈ 0.296 µM) | Geometric mean MIC over Gram-negative bacteria (µg/mL) (Bacteria [2]): 0.17 | Geometric mean MIC over Gram-positive bacteria (µg/mL) (Bacteria [3]): 1.58 | MIC (Klebsiella pneumoniae): 0.1 µg/mL (≈ 0.296 µM) | MIC (Pseudomonas aeruginosa): 0.8 µg/mL (≈ 2.37 µM) | MIC (Bacteria [4]): 0.2 µg/mL (≈ 0.593 µM) | MIC (Staphylococcus aureus [5]): 1.6 µg/mL (≈ 4.74 µM) | MIC (Streptococcus pneumoniae): 3.1 µg/mL (≈ 9.19 µM) | MIC (Enterococcus faecalis): 1.6 µg/mL (≈ 4.74 µM) | MIC (Staphylococcus aureus [6]): 0.4 µg/mL (≈ 1.19 µM) | MIC (Streptococcus pyogenes): 3.1 µg/mL (≈ 9.19 µM)

CCn1cc(C(=O)O)c(=O)c2cc(F)c(N3CCC(N)C3)c(F)c21 (stereo not given)
MIC [1]: 2.5 µg/mL (≈ 7.41 µM) | MIC (Enterobacter cloacae): 0.1 µg/mL (≈ 0.296 µM) | MIC (Escherichia coli): 0.1 µg/mL (≈ 0.296 µM) | Geometric mean MIC over Gram-negative bacteria (µg/mL) (Bacteria [2]): 0.17 | Geometric mean MIC over Gram-positive bacteria (µg/mL) (Bacteria [3]): 0.27 | MIC (Klebsiella pneumoniae): 0.2 µg/mL (≈ 0.593 µM) | MIC (Pseudomonas aeruginosa): 0.4 µg/mL (≈ 1.19 µM) | MIC (Bacteria [4]): 0.2 µg/mL (≈ 0.593 µM) | MIC (Staphylococcus aureus [5]): 0.4 µg/mL (≈ 1.19 µM) | MIC (Streptococcus pneumoniae): 0.4 µg/mL (≈ 1.19 µM) | MIC (Enterococcus faecalis): 0.4 µg/mL (≈ 1.19 µM) | MIC (Staphylococcus aureus [6]): 0.1 µg/mL (≈ 0.296 µM) | MIC (Streptococcus pyogenes): 0.2 µg/mL (≈ 0.593 µM)

CCNCC1CCN(c2c(F)cc3c(=O)c(C(=O)O)cn(CC)c3c2Cl)C1 (stereo not given)
MIC [1]: 2.5 µg/mL (≈ 6.32 µM) | MIC (Enterobacter cloacae): 0.2 µg/mL (≈ 0.505 µM) | MIC (Escherichia coli): 0.2 µg/mL (≈ 0.505 µM) | Geometric mean MIC over Gram-negative bacteria (µg/mL) (Bacteria [2]): 0.69 | Geometric mean MIC over Gram-positive bacteria (µg/mL) (Bacteria [3]): 0.057 | MIC (Klebsiella pneumoniae): 0.4 µg/mL (≈ 1.01 µM) | MIC (Pseudomonas aeruginosa): 12.5 µg/mL (≈ 31.6 µM) | MIC (Bacteria [4]): 0.8 µg/mL (≈ 2.02 µM) | MIC (Staphylococcus aureus [5]): 0.1 µg/mL (≈ 0.253 µM) | MIC (Streptococcus pneumoniae): 0.05 µg/mL (≈ 0.126 µM) | MIC (Enterococcus faecalis): 0.1 µg/mL (≈ 0.253 µM) | MIC (Staphylococcus aureus [6]): 0.025 µg/mL (≈ 0.0632 µM) | MIC (Streptococcus pyogenes): 0.05 µg/mL (≈ 0.126 µM)

CCNCC1CCN(c2c(F)c(O)c3c(=O)c(C(=O)O)cn(CC)c3c2F)C1 (stereo not given)
MIC [1]: 2.5 µg/mL (≈ 6.32 µM) | MIC (Enterobacter cloacae): 0.4 µg/mL (≈ 1.01 µM) | MIC (Escherichia coli): 0.4 µg/mL (≈ 1.01 µM) | Geometric mean MIC over Gram-negative bacteria (µg/mL) (Bacteria [2]): 1.38 | Geometric mean MIC over Gram-positive bacteria (µg/mL) (Bacteria [3]): 0.2 | MIC (Klebsiella pneumoniae): 0.8 µg/mL (≈ 2.02 µM) | MIC (Pseudomonas aeruginosa): 12.5 µg/mL (≈ 31.6 µM) | MIC (Bacteria [4]): 3.1 µg/mL (≈ 7.84 µM) | MIC (Staphylococcus aureus [5]): 0.4 µg/mL (≈ 1.01 µM) | MIC (Streptococcus pneumoniae): 0.2 µg/mL (≈ 0.506 µM) | MIC (Enterococcus faecalis): 0.4 µg/mL (≈ 1.01 µM) | MIC (Staphylococcus aureus [6]; [7]): 0.05 µg/mL (≈ 0.126 µM) | MIC (Streptococcus pyogenes): 0.2 µg/mL (≈ 0.506 µM)

CCn1cc(C(=O)O)c(=O)c2cc(F)c(N3CC(C)NC(C)C3)cc21 (stereo not given)
MIC [1]: 2.5 µg/mL (≈ 7.2 µM) | MIC (Enterobacter cloacae): 0.2 µg/mL (≈ 0.576 µM) | MIC (Escherichia coli): 0.2 µg/mL (≈ 0.576 µM) | Geometric mean MIC over Gram-negative bacteria (µg/mL) (Bacteria [2]): 0.6 | Geometric mean MIC over Gram-positive bacteria (µg/mL) (Bacteria [3]): 1.21 | MIC (Klebsiella pneumoniae): 0.4 µg/mL (≈ 1.15 µM) | MIC (Pseudomonas aeruginosa): 6.3 µg/mL (≈ 18.1 µM) | MIC (Bacteria [4]): 0.8 µg/mL (≈ 2.3 µM) | MIC (Staphylococcus aureus [5]): 1.6 µg/mL (≈ 4.61 µM) | MIC (Streptococcus pneumoniae): 1.6 µg/mL (≈ 4.61 µM) | MIC (Enterococcus faecalis): 1.6 µg/mL (≈ 4.61 µM) | MIC (Staphylococcus aureus [6]): 0.4 µg/mL (≈ 1.15 µM) | MIC (Streptococcus pyogenes): 1.6 µg/mL (≈ 4.61 µM)

O=C(O)c1cn(C2CC2)c2c(F)c(N3CCNCC3)c(F)c(O)c2c1=O
MIC [1]: 0.5 µg/mL (≈ 1.37 µM) | MIC (Enterobacter cloacae): 0.1 µg/mL (≈ 0.274 µM) | MIC (Escherichia coli): 0.05 µg/mL (≈ 0.137 µM) | Geometric mean MIC over Gram-negative bacteria (µg/mL) (Bacteria [2]): 0.17 | Geometric mean MIC over Gram-positive bacteria (µg/mL) (Bacteria [3]): 1.06 | MIC (Klebsiella pneumoniae): 0.2 µg/mL (≈ 0.547 µM) | MIC (Pseudomonas aeruginosa): 0.8 µg/mL (≈ 2.19 µM) | MIC (Bacteria [4]): 0.2 µg/mL (≈ 0.547 µM) | MIC (Staphylococcus aureus [5]): 1.6 µg/mL (≈ 4.38 µM) | MIC (Streptococcus pneumoniae): 1.6 µg/mL (≈ 4.38 µM) | MIC (Enterococcus faecalis): 1.6 µg/mL (≈ 4.38 µM) | MIC (Staphylococcus aureus [6]; [7]): 0.2 µg/mL (≈ 0.547 µM) | MIC (Streptococcus pyogenes): 1.6 µg/mL (≈ 4.38 µM)

CCn1cc(C(=O)O)c(=O)c2c(O)c(F)c(N3CC(C)NC(C)C3)c(F)c21 (stereo not given)
MIC [1]: 5 µg/mL (≈ 13.1 µM) | MIC (Enterobacter cloacae): 0.8 µg/mL (≈ 2.1 µM) | MIC (Escherichia coli): 0.8 µg/mL (≈ 2.1 µM) | Geometric mean MIC over Gram-negative bacteria (µg/mL) (Bacteria [2]): 2.41 | Geometric mean MIC over Gram-positive bacteria (µg/mL) (Bacteria [3]): 16.49 | MIC (Klebsiella pneumoniae): 1.6 µg/mL (≈ 4.2 µM) | MIC (Pseudomonas aeruginosa): 12.5 µg/mL (≈ 32.8 µM) | MIC (Bacteria [4]): 6.3 µg/mL (≈ 16.5 µM) | MIC (Staphylococcus aureus [5]): 6.3 µg/mL (≈ 16.5 µM) | MIC (Streptococcus pneumoniae): 50 µg/mL (≈ 131 µM) | MIC (Enterococcus faecalis): 25 µg/mL (≈ 65.6 µM) | MIC (Staphylococcus aureus [6]; [7]): 3.1 µg/mL (≈ 8.13 µM) | MIC (Streptococcus pyogenes): 50 µg/mL (≈ 131 µM)

CCn1cc(C(=O)O)c(=O)c2cc(F)c(N3CC(C)NC(C)C3)c(Cl)c21 (stereo not given)
MIC [1]: 5 µg/mL (≈ 13.1 µM) | MIC (Enterobacter cloacae): 3.1 µg/mL (≈ 8.12 µM) | MIC (Escherichia coli): 1.6 µg/mL (≈ 4.19 µM) | Geometric mean MIC over Gram-negative bacteria (µg/mL) (Bacteria [2]): 4.14 | Geometric mean MIC over Gram-positive bacteria (µg/mL) (Bacteria [3]): 6.27 | MIC (Klebsiella pneumoniae): 3.1 µg/mL (≈ 8.12 µM) | MIC (Pseudomonas aeruginosa): 12.5 µg/mL (≈ 32.7 µM) | MIC (Bacteria [4]): 6.3 µg/mL (≈ 16.5 µM) | MIC (Staphylococcus aureus [5]): 3.1 µg/mL (≈ 8.12 µM) | MIC (Streptococcus pneumoniae): 12.5 µg/mL (≈ 32.7 µM) | MIC (Enterococcus faecalis): 12.5 µg/mL (≈ 32.7 µM) | MIC (Staphylococcus aureus [6]): 1.6 µg/mL (≈ 4.19 µM) | MIC (Streptococcus pyogenes): 12.5 µg/mL (≈ 32.7 µM)

CCn1cc(C(=O)O)c(=O)c2cc(F)c(N3CCC(N)C3)cc21 (stereo not given)
MIC [1]: 2.5 µg/mL (≈ 7.83 µM) | MIC (Enterobacter cloacae): 0.1 µg/mL (≈ 0.313 µM) | MIC (Escherichia coli): 0.1 µg/mL (≈ 0.313 µM) | Geometric mean MIC over Gram-negative bacteria (µg/mL) (Bacteria [2]): 0.13 | Geometric mean MIC over Gram-positive bacteria (µg/mL) (Bacteria [3]): 0.4 | MIC (Klebsiella pneumoniae): 0.2 µg/mL (≈ 0.626 µM) | MIC (Pseudomonas aeruginosa): 0.8 µg/mL (≈ 2.51 µM) | MIC (Bacteria [4]): 0.2 µg/mL (≈ 0.626 µM) | MIC (Staphylococcus aureus [5]): 0.8 µg/mL (≈ 2.51 µM) | MIC (Streptococcus pneumoniae): 0.4 µg/mL (≈ 1.25 µM) | MIC (Enterococcus faecalis): 0.8 µg/mL (≈ 2.51 µM) | MIC (Staphylococcus aureus [6]): 0.1 µg/mL (≈ 0.313 µM) | MIC (Streptococcus pyogenes): 0.4 µg/mL (≈ 1.25 µM)
